Bioassay records deposited in PubChem BioAssay by The Scripps Research Institute Molecular Screening Center.
M5 PAM – CHRM5 positive allosteric modulation | P08912 | CHO-K1 hM5, Fluo-8 calcium, ACh EC20 PAM; 0% = ACh EC20, 100% = ACh EC100 | activation, % at 3 µM | hit rate 0.3% among 360,000;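 active means activation above the run cutoff, the mean activation of all test compounds plus 3 SD, cut at about 18% in these data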
Target sequence (P08912 whole entry, looked up): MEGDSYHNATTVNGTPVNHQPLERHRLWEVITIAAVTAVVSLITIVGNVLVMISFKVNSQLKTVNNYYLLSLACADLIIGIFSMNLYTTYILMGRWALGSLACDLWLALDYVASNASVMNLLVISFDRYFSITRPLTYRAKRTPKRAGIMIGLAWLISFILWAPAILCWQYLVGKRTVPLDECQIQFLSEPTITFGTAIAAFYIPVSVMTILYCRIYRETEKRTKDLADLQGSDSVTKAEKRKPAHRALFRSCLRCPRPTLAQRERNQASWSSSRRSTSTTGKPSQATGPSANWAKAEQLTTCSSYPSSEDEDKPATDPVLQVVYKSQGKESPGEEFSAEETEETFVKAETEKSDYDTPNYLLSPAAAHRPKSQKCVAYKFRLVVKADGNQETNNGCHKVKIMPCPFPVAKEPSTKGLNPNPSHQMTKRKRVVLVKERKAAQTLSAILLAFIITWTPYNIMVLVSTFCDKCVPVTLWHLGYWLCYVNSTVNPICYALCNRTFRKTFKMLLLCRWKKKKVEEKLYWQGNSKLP
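Replicates: One well per compound, no replicates | System: Human M5 receptor in CHO-K1 cells | Benchmarks: Low control EC20 acetylcholine (0%), high control EC100 acetylcholine (100%) | Probe or stimulus: Acetylcholine, EC20 level | Times: Fluo-8 loading 80 min at 37 °C plus 30 min room temperature | Signal: Intracellular calcium via Fluo-8 fluorescence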
M5 antag – CHRM5 antagonism in calcium assay. P08912. CHO-hM5 cells, Fluo-8 calcium fluorescence, ACh EC80. inhibition, % at 3 µM. hit rate 0.59% among 360,000;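 active means inhibition above a per-plate cutoff, the mean of that plate's test compounds plus 3 SD, cut at about 27% in these data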;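 further: 0% = acetylcholine EC80 with DMSO and 100% = DMSO without agonist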
CHRM4 agonist – agonists of human muscarinic M4 receptor (CHRM4); P08173; CHO-K1 hM4/Gqi5, Fluo-8 calcium fluorescence; vehicle 0%, full acetylcholine response 100%; hit rate 0.14% among 360,000; AID 624127; activation, % at 3 µM;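 active means activation above the run mean over all test wells plus 3 SD, cut at about 32% in these data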;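 further: peak over basal fluorescence ratio per well then scaled between controls; 0% = DMSO wells and 100% = acetylcholine at EC100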
CHRM4 antagonist – CHRM4 antagonism in calcium assay; CHO-hM4 cells, ACh EC80, Fluo-8 calcium fluorescence; hit rate 0.73% among 360,000; inhibition, % at 3 µM;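 active means inhibition above its plate's cutoff, the mean inhibition of sample wells plus 3 SD, cut at about 27% in these data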;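 further: 0% = acetylcholine EC80 with DMSO and 100% = DMSO without agonist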
CHRM5 agonist – agonists of human muscarinic M5 receptor (CHRM5); P08912; CHO-K1 hM5 cells, Fluo-8 calcium fluorescence; 0% DMSO wells, 100% maximal acetylcholine response; activation, % at 3 µM; hit rate 0.19% among 360,000; AID 624037;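 active means activation above the run's mean over test compounds plus 3 SD, cut at about 23% in these data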;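 further: signal is peak over basal fluorescence ratio across the kinetic read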
M4 PAM – CHRM4 positive allosteric modulation; P08173; CHO-K1 hM4/Gqi5, Fluo-8 calcium fluorescence, ACh EC20; 0% = ACh EC20, 100% = maximal ACh; activation, % at 3 µM; hit rate 0.4% among 360,000;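 active means activation above its plate's cutoff, the mean activation of sample wells plus 3 SD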
The depositor's hits bear a star; x = no result given. The list is not random: actives were taken first. Their share in the collection is about 1.8%.

SMILES	M5 PAM	M5 antag	CHRM4 agonist	CHRM4 antagonist	CHRM5 agonist	M4 PAM
O=S(=O)(NCCCNS(=O)(=O)c1c(F)cccc1F)c1ccc2c(c1)OCCO2	-6	2	6	-9	-1	1
CC1(c2ccccc2)CC(C)(C)N2C(=O)Cc3cccc1c32 (centres undefined)	-3	6	-1	33*	-8	-13
O=C(Cn1cnc2c(nnn2Cc2ccccc2)c1=O)c1ccccc1	-4	0	5	-22	2	18*
O=c1[nH]c2cccc(Cl)c2c2ccccc12	-2	0	1	-6	-1	10
CC(NC(=O)Nc1cccc(Cl)c1)C(c1cccs1)N1CCCC1 (centres undefined)	-2	9	9	3	0	-2
Cc1cc(C)n(-c2nc3c(c(=O)[nH]c(=O)n3C)n2CC(O)COc2ccc(Cl)cc2Cl)n1 (centres undefined)	22*	-2	0	-11	-10	-1
COc1ccc(C2CC3(CC(C)(C)NC(SC)=N3)Oc3cc(O)cc(C)c32)cc1 (centres undefined)	-8	1	49*	-7	5	-8
C[C@H](NC(=O)c1ncn2c1C(=O)N[C@@H](C)C2)c1ccccc1	1	-8	0	-13	2	9
CSc1nc2ccc(NC(=O)CS(=O)(=O)c3ccccc3)cc2s1	5	-8	5	-9	0	-2
Cc1nc(-c2ccccc2)sc1C1(C)CC(c2ccc(OC(F)(F)F)cc2)=NO1 (centres undefined)	18*	-4	1	-23	1	7
CCCN1C(=O)c2cccc3c(N4CCCCC4)ccc(c23)C1=O	-3	6	2	2	4	-3
Cc1cccc(CC(=O)NCC(=O)NCc2cc(=O)n(C)c(=O)n2C)c1	-8	17	1	7	-6	-7
O=C(COC(=O)CCCCCN=C1NS(=O)(=O)c2ccccc21)Nc1ccc(Cl)c(Cl)c1	-17	45*	13	9	-4	-9
Cn1c(=O)c2c(nc(SCCN3CCCCC3)n2Cc2ccccc2)n(C)c1=O	-7	5	-1	28*	-7	-20
Cn1cc(CNC(=O)C2CCC(=O)N(Cc3ccccc3F)C2)cn1 (centres undefined)	8	-9	0	-11	-4	20*
CC1Cc2cc(S(=O)(=O)N3CCC(C(=O)N4CCN(c5ccccc5F)CC4)CC3)ccc2N1C(=O)C1CC1 (centres undefined)	-11	30*	15	37*	2	-11
CC(C)[Si]1(C(C)C)OCC2OC(n3cnc4c(N)ncnc43)C(N)C2O[Si](C(C)C)(C(C)C)O1 (centres undefined)	0	17	2	-2	0	11
CCN1C(=O)/C(=C/C=C2/SCCN2C)SC1=S	-12	-2	4	0	5	-6
CC1CCCC(NC(=O)c2cccc(S(=O)(=O)N3CCOCC3)c2)C1C (centres undefined)	-4	-3	1	-19	1	16*
CC(C(=O)O)c1ccc(N2Cc3ccccc3C2=O)cc1 (centres undefined)	-17	9	1	40*	-1	-14
O=C(NCCN1CCOCC1)c1cc(-c2ccccc2Cl)nc2ccccc12	-1	4	1	1	-2	-1
O=C(NCCN1CCOCC1)c1ccc2c(c1)N(Cc1ccccc1F)C(=O)CS2	-8	1	0	47*	-15	-17
CN1C(=O)c2ccccc2Sc2ccc(NC(=O)NC3CC3)cc21	38*	16	3	-19	3	9
O=C(NCc1ccccc1Cl)C1CCCN(c2ncnc3c2nc2n3CCCCC2)C1 (centres undefined)	-3	8	2	2	-5	0
CCCCCC(=O)Nc1cc2[nH]c(=O)cc(COC)c2cc1C	-10	-6	1	-4	-4	4
SMILES	M5 PAM	M5 antag	CHRM4 agonist	CHRM4 antagonist	CHRM5 agonist	M4 PAM
C(=Cc1c[nH]c2ccccc12)c1nccc2ccccc12	-4	22	4	-6	10	2
Cc1cc(C=C2C(=O)CCCC2=O)c(C)n1-c1ccccc1	2	-1	1	6	-1	30*
N#CC(C#N)=C1C=CC=CN1/C(=C\c1ccco1)C(=O)c1ccc(Br)cc1	-8	25	6	69*	-5	-14
CCCCN(C)c1c(C)nc2ccc(C(=O)N(CC)CCN(C)C)cn12	3	13	2	-21	-9	2
CCCCC(CC)C(=O)Nc1cc(=O)[nH]c2nc3ccccc3n12 (centres undefined)	-5	12	0	-7	-3	0
COc1cc(C2CC(=O)Nc3ccccc3S2)cc(OC)c1OC (centres undefined)	-15	19	18	35*	4	-23
Cc1ccc(NS(=O)(=O)c2ccc(C(=O)N3CC(C)CC(C)C3)cc2)cc1 (centres undefined)	-15	31*	107*	35*	56*	-19
CC1=C(C(=O)N2CCCCCC2)CC(CC(=O)NCCc2ccccn2)C(=O)N1Cc1ccc(F)cc1 (centres undefined)	-4	1	1	-2	0	1
Fc1ccc2[nH]c3c(N4CCc5ccccc5C4)ncnc3c2c1	-27	27*	18	23	6	-16
CCOc1ccc(-c2noc(-c3csc([C@@H]4C[C@H](O)[C@@H](CO)O4)n3)n2)cc1	-4	-1	4	-18	-1	-2
Cc1ccc(S(=O)(=O)N2CC3C(=O)C[C@@H](c4ccccc4)N(S(=O)(=O)c4cccc(Cl)c4)C3CC2c2ccccc2)cc1 (some centres undefined)	-5	1	4	6	1	-6
CCc1ccc(NC(=O)CSc2nnc(C)c(=O)n2N)cc1	2	9	1	15	-2	-2
Cc1cc(/C=N/NC(=O)C(=O)NCc2ccccn2)c(C)n1-c1cccc(Br)c1	3	-6	4	-9	-2	-7
O=C(Cc1cc(=O)[nH][nH]1)N/N=C/c1c(Cl)cccc1Cl	0	-1	1	3	0	-4
CC(=O)c1cccc(OC(=O)C2=CC=CN3CCS(=O)(=O)N=C23)c1	0	-1	1	4	1	2
CN(C)c1ccc(-c2csc(C(O)c3ccc(F)c(F)c3)n2)cc1 (centres undefined)	-18	37*	102*	46*	50*	-15
CCn1c(NCc2ccccn2)nc2c1c(=O)n(C)c(=O)n2C	3	-5	2	-12	2	40*
